Test results taken from ChEMBL document CHEMBL1949601, “γ-Carbolines: a novel class of cannabinoid agonists with high aqueous solubility and restricted CNS penetration” (Bioorg Med Chem Lett, 2012).
Values after ≈ are worked out from the molar mass of the structure shown.

Legend:
Cannabinoid receptor 1 [1] = target: T1, Cannabinoid receptor 1 (Homo sapiens, UniProt P21554); assay: Displacement of [3H]-CP55,940 from human CB1 receptor expressed in HEK293 cells; assay type: cell-based
Cannabinoid receptor 1 [2] = target: T1, Cannabinoid receptor 1; assay: Agonist activity at human CB1 receptor expressed in HEK293 EBNA cells by [35S]GTPgamma binding assay; assay type: functional, cell-based
[3] = Aqueous solubility of the compound at pH 7.4; assay type: physicochemical
[4] = target: Angiotensin-converting enzyme (Homo sapiens) (UniProt P12821); assay: Activity of human ACE at 10 uM
[5] = target: Prostaglandin G/H synthase 1 (Homo sapiens) (UniProt P23219); assay: Activity at human COX1 receptor at 10 uM
Chain of Prostaglandin G/H synthase 1 (Homo sapiens) (P23219 whole entry): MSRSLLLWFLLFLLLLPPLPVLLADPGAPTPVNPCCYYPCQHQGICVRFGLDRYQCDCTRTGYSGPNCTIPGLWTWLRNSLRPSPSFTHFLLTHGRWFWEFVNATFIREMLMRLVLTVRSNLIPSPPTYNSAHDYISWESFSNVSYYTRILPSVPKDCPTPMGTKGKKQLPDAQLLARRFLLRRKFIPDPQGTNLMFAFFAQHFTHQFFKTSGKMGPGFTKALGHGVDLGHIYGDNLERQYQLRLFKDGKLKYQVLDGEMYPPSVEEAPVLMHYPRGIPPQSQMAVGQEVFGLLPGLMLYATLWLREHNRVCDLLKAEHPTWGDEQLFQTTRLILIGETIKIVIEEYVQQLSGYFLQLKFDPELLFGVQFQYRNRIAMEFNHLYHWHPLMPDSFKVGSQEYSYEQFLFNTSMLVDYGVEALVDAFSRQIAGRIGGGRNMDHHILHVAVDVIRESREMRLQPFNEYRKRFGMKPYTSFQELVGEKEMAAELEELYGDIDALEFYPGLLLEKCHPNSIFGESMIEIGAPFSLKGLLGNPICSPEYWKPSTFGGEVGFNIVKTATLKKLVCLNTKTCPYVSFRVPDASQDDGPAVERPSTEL

[6] = target: Mitogen-activated protein kinase 1 (Mus musculus) (UniProt P63085); assay: Activity at mouse ERK2 receptor at 10 uM
[7] = target: Adrenergic receptor alpha-1 (Rattus norvegicus) (UniProt P15823+P23944+P43140); assay: Activity at rat alpha1adrenergic receptor at 10 uM
[8] = target: Alpha-2A adrenergic receptor (Homo sapiens) (UniProt P08913); assay: Activity at human alpha2a adrenergic receptor at 10 uM
[9] = target: Beta-1 adrenergic receptor (Homo sapiens) (UniProt P08588); assay: Activity at human beta1 adrenergic receptor at 10 uM
[10] = target: Estrogen receptor (Homo sapiens) (UniProt P03372); assay: Activity at human ERalpha receptor at 10 uM
[11] = target: Histamine H1 receptor (Homo sapiens) (UniProt P35367); assay: Activity at human histamine H1 receptor at 10 uM
[12] = target: Muscarinic acetylcholine receptor M2 (Homo sapiens) (UniProt P08172); assay: Activity at human M2 receptor at 10 uM
[13] = target: Muscarinic acetylcholine receptor M3 (Homo sapiens) (UniProt P20309); assay: Activity at human M3 receptor at 10 uM
Chain of Muscarinic acetylcholine receptor M3 (Homo sapiens) (P20309 whole entry, looked up): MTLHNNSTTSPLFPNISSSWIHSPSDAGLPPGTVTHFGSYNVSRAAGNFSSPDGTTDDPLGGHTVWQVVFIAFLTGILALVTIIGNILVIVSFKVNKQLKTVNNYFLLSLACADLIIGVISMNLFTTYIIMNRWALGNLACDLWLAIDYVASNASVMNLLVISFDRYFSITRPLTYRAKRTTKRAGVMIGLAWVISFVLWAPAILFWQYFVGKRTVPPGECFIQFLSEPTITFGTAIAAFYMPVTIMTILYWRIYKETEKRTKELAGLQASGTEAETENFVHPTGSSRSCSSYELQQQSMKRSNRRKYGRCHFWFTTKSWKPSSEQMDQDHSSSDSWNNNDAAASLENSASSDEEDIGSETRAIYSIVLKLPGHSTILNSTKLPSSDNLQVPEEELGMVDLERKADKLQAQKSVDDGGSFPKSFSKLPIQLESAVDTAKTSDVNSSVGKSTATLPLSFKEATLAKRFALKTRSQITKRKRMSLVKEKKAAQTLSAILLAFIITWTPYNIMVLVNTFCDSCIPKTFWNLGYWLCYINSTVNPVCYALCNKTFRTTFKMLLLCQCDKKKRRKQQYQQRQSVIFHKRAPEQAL

[14] = target: 5-hydroxytryptamine receptor 2A (Homo sapiens) (UniProt P28223); assay: Activity at 5-HT2a receptor at 10 uM
[15] = target: Sodium-dependent noradrenaline transporter (Homo sapiens) (UniProt P23975); assay: Activity at human NET receptor at 10 uM
[16] = target: 5-hydroxytryptamine receptor 6 (Homo sapiens) (UniProt P50406); assay: Activity at human 5HT6 receptor at 10 uM
[17] = target: Adenosine receptor A2a (Homo sapiens) (UniProt P29274); assay: Activity at human A2a receptor at 10 uM
[18] = target: Type-1 angiotensin II receptor (Homo sapiens) (UniProt P30556); assay: Activity at human AT1 receptor at 10 uM
[19] = target: Bombesin receptor subtype-3 (Homo sapiens) (UniProt P32247); assay: Activity at human BRS3 at 10 uM
Chain of Bombesin receptor subtype-3 (Homo sapiens) (P32247 whole entry): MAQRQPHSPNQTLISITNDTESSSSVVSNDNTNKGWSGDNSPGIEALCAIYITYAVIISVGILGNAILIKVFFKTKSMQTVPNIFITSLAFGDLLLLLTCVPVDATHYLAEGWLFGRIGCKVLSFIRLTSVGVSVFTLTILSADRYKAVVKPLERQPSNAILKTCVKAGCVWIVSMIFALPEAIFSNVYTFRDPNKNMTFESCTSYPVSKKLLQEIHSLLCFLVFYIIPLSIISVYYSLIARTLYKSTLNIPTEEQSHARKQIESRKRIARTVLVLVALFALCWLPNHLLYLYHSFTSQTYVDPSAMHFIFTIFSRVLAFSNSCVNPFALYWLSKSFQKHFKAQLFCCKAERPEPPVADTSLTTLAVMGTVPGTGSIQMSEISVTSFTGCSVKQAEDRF

[20] = target: C-C chemokine receptor type 2 (Homo sapiens) (UniProt P41597); assay: Activity at human CCR2b at 10 uM
[21] = target: C-C chemokine receptor type 5 (Homo sapiens) (UniProt P51681); assay: Activity at human CCR5 at 10 uM
[22] = target: Corticotropin-releasing factor receptor 1 (Homo sapiens) (UniProt P34998); assay: Activity at human CRF1 receptor at 10 uM
Chain of Corticotropin-releasing factor receptor 1 (Homo sapiens) (P34998 whole entry): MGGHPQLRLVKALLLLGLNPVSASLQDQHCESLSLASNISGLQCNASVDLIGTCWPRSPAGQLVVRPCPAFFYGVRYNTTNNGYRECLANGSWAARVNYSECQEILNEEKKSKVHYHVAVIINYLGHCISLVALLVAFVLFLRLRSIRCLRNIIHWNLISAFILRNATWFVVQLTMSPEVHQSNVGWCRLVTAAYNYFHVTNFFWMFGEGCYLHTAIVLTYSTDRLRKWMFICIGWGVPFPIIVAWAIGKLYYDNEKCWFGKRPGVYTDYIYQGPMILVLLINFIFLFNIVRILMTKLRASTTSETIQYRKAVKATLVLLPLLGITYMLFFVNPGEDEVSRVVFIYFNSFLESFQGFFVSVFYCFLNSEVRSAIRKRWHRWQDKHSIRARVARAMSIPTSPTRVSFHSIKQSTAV

[23] = target: CX3C chemokine receptor 1 (Homo sapiens) (UniProt P49238); assay: Activity at human CX3CR1 receptor at 10 uM
[24] = target: Endothelin-1 receptor (Homo sapiens) (UniProt P25101); assay: Activity at human ETA receptor at 10 uM
[25] = target: Growth hormone secretagogue receptor type 1 (Homo sapiens) (UniProt Q92847); assay: Activity at human GHS receptor at 10 uM
[26] = target: Melanocortin receptor 4 (Homo sapiens) (UniProt P32245); assay: Activity at human MC4 receptor at 10 uM
Chain of Melanocortin receptor 4 (Homo sapiens) (P32245 whole entry): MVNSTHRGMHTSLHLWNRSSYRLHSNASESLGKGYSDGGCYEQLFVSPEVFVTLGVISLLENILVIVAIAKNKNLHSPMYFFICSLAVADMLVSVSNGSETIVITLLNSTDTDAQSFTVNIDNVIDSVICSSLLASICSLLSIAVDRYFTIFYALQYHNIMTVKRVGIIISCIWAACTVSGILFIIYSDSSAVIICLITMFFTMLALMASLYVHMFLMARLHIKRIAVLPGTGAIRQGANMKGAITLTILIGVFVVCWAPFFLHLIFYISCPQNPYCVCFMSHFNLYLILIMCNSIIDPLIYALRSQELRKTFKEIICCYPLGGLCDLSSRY

[27] = target: Melanin-concentrating hormone receptor 1 (Homo sapiens) (UniProt Q99705); assay: Activity at human MCH1 receptor at 10 uM
[28] = target: Muscarinic acetylcholine receptor M4 (Homo sapiens) (UniProt P08173); assay: Activity at human M4 receptor at 10 uM
Chain of Muscarinic acetylcholine receptor M4 (Homo sapiens) (P08173 whole entry): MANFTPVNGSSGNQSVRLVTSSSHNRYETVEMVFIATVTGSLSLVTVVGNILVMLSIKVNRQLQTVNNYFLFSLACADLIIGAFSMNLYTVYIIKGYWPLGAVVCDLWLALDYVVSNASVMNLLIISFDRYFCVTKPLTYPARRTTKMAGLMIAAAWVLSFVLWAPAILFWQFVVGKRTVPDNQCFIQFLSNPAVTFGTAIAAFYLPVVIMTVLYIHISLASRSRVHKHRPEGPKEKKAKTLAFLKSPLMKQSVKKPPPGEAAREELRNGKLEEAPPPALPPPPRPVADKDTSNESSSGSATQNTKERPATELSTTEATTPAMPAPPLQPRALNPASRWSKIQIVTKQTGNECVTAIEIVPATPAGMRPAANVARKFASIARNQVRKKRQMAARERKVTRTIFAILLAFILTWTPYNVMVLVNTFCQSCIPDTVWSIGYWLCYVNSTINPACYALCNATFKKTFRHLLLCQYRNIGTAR

[29] = target: Glucagon-like peptide 1 receptor (Homo sapiens) (UniProt P43220); assay: Activity at human GLP1 receptor at 10 uM
[30] = target: Glucagon-like peptide 2 receptor (Homo sapiens) (UniProt O95838); assay: Activity at human GLP2 receptor at 10 uM
[31] = target: Somatostatin receptor type 4 (Homo sapiens) (UniProt P31391); assay: Activity at human SST4 receptor at 10 uM
[32] = target: Vasopressin V1b receptor (Homo sapiens) (UniProt P47901); assay: Activity at human V1B receptor at 10 uM
[33] = target: Prokineticin-2 (Rattus norvegicus) (UniProt Q8R413); assay: Activity at rat PK2 receptor at 10 uM
Chain of Prokineticin-2 (Rattus norvegicus) (Q8R413 whole entry): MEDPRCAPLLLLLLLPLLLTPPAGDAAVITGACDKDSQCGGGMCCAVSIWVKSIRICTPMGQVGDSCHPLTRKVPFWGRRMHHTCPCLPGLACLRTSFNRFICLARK

[34] = target: N-formyl peptide receptor 2 (Homo sapiens) (UniProt P25090); assay: Activity at human FPRL1 receptor at 10 uM
[35] = target: Urotensin-2 receptor (Mus musculus) (UniProt Q8VIH9); assay: Activity at mouse UT2 receptor at 10 uM
[36] = target: Delta-type opioid receptor (Homo sapiens, UniProt P41143); assay: Inhibition of human DOR
[37] = target: Kappa-type opioid receptor (Homo sapiens, UniProt P41145); assay: Inhibition of human KOR
[38] = Apparent permeability across human Caco2 cells; assay type: ADME, cell-based; settings: Caco-2
[39] = Ratio of drug uptake in brain to plasma of Sprague-Dawley rat at 1 mg/kg, sc; assay type: ADME, organism-based; set-up: dose 1 mg/kg, route subcutaneous; settings: read-out: BPR
[40] = Fraction unbound in Sprague-Dawley rat plasma at 1 mg/kg, sc; assay type: ADME, organism-based; set-up: dose 1 mg/kg, route subcutaneous
[41] = Metabolic stability in human liver microsomes; assay type: ADME, Microsome; settings: read-out: Stability
[42] = Half life in iv dosed Sprague-Dawley rat; assay type: ADME, organism-based; settings: in vivo
[43] = Oral bioavailability in Sprague-Dawley rat; assay type: ADME, organism-based; settings: in vivo
Cytochrome P450 1A2 = Cytochrome P450 1A2 (Homo sapiens, UniProt P05177); assay: Inhibition of CYP1A2; assay type: ADME
Chain of Cytochrome P450 1A2 (P05177 whole entry): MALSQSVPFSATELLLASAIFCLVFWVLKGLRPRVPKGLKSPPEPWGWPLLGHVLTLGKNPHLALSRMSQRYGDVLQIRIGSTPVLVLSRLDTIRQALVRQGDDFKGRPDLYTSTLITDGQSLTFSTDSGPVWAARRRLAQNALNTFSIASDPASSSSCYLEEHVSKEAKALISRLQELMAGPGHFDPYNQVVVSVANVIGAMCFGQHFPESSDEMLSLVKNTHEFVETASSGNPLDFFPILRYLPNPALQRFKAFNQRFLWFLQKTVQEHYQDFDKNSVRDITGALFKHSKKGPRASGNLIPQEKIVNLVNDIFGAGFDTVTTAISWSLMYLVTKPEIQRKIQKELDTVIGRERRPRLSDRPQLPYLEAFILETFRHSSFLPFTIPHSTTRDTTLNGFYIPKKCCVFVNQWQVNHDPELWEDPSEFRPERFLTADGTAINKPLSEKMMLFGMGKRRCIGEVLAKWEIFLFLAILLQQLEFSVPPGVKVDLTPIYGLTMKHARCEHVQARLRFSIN

Cytochrome P450 2C9 = Cytochrome P450 2C9 (Homo sapiens, UniProt P11712); assay: Inhibition of CYP2C9; assay type: ADME
Chain of Cytochrome P450 2C9 (P11712 whole entry): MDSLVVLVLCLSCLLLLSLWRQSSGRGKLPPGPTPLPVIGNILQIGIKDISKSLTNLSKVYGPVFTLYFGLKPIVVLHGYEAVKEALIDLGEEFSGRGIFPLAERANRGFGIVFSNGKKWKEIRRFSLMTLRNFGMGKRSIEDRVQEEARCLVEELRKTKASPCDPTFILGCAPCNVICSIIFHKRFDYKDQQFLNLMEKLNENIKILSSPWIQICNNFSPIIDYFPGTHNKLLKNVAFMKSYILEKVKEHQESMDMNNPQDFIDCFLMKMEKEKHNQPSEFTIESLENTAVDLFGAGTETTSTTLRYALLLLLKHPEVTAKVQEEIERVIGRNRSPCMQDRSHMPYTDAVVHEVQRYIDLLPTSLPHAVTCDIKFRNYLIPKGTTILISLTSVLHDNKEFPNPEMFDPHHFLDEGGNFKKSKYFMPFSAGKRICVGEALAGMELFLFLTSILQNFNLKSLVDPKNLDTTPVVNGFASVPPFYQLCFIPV

Cytochrome P450 2C19 = Cytochrome P450 2C19 (Homo sapiens, UniProt P33261); assay: Inhibition of CYP2C19; assay type: ADME
Cytochrome P450 2D6 = Cytochrome P450 2D6 (Homo sapiens, UniProt P10635); assay: Inhibition of CYP2D6; assay type: ADME
Cannabinoid receptor 1 [44] = target: Cannabinoid receptor 1 (Mus musculus, UniProt P47746); assay: Agonist activity at CB1 receptor in field-stimulated mouse vas deferens; assay type: functional, tissue-based
Chain of Cannabinoid receptor 1 (Mus musculus, UniProt P47746) (P47746 whole entry): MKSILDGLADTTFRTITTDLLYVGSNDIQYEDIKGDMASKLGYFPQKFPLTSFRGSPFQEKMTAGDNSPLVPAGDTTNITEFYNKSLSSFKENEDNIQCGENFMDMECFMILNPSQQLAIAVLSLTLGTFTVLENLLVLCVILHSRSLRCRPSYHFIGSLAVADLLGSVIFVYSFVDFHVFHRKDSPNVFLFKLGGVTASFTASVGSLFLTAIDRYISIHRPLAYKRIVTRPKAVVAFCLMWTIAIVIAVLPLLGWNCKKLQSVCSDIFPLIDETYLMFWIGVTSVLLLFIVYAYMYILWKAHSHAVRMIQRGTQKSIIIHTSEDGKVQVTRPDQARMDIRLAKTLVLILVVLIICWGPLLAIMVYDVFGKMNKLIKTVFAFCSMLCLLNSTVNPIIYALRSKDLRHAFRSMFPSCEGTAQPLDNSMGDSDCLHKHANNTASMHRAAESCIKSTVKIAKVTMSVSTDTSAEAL
Outline: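 Isolated mouse vas deferens under electrical field stimulation, used as an intact tissue assay of CB1 agonism at the native receptor.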

Rattus norvegicus [45] = assay: Antihyperalgesic activity in sc dosed Sprague-Dawley rat carrageenan pain model; assay type: functional, organism-based
Outline: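 Rats dosed subcutaneously at 0.35, 0.70 and 1.4 mg/kg in carrageenan inflammatory pain model; reversal of heat hyperalgesia measured. n = 7 per group; mean ± SEM; one-way ANOVA with Holm-Sidak test versus vehicle group.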

Rattus norvegicus [46] = assay: Toxicity in Sprague-Dawley rat carrageenan pain model assessed as hypoactivity at […], sc; assay type: organism-based; settings: in vivo

T1 sequence (P21554 whole entry): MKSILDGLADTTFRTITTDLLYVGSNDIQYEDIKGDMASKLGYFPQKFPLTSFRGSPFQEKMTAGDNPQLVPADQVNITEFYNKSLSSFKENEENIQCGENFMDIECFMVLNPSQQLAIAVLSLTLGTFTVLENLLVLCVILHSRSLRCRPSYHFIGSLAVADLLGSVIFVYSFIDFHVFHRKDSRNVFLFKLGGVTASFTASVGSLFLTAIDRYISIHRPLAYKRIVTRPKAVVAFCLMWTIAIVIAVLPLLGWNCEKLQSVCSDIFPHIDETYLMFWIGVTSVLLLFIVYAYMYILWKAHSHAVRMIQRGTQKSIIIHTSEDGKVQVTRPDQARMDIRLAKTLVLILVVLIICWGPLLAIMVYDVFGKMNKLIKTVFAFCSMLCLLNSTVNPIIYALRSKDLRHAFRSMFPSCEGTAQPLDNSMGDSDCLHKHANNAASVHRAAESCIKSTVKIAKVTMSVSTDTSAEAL

Structure (SMILES): CCS(=O)(=O)n1c2c(c3cc(C(=O)N4CCC(C)CC4)ccc31)CN(C1CCOCC1)CC2
- Ki (Cannabinoid receptor 1 [1]): 0.12 µM
- EC50 (Cannabinoid receptor 1 [2]): 0.049 µM
- solubility [3]: 480 µg/mL (≈ 1010 µM)
- Activity [4]: < 50%
- Activity [5]: < 50%
- Activity [6]: < 50%
- Activity [7]: < 50%
- Activity [8]: < 50%
- Activity [9]: < 50%
- Activity [10]: < 50%
- Activity [11]: < 50%
- Activity [12]: < 50%
- Activity [13]: < 50%
- Activity [14]: < 50%
- Activity [15]: < 50%
- Activity [16]: < 50%
- Activity [17]: < 50%
- Activity [18]: < 50%
- Activity [19]: < 50%
- Activity [20]: < 50%
- Activity [21]: < 50%
- Activity [22]: < 50%
- Activity [23]: < 50%
- Activity [24]: < 50%
- Activity [25]: < 50%
- Activity [26]: < 50%
- Activity [27]: < 50%
- Activity [28]: < 50%
- Activity [29]: < 50%
- Activity [30]: < 50%
- Activity [31]: < 50%
- Activity [32]: < 50%
- Activity [33]: < 50%
- Activity [34]: < 50%
- Activity [35]: < 50%
- IC50 [36]: > 10 µM
- IC50 [37]: > 10 µM
- Papp [38]: 13 ×10⁻⁶ cm/s
- Kp [39]: 0.07
- fraction unbound [40]: 0.13
- microsomal CLint [41]: 52 µL/min/mg
- half-life [42]: 37.8 min
- bioavailability [43]: 16%
- IC50 (Cytochrome P450 1A2): > 20 µM
- IC50 (Cytochrome P450 2C9): > 20 µM
- IC50 (Cytochrome P450 2C19): > 20 µM
- IC50 (Cytochrome P450 2D6): > 20 µM
- IC50 (Cannabinoid receptor 1 [44]): 0.0019 µM
- Activity (Rattus norvegicus [45]): Dose-dependent effect
- Activity (Rattus norvegicus [46]): Toxic
